The values that follow come from ChEMBL document CHEMBL4177555, “Mycobacterium tuberculosis lysine-ɛ-aminotransferase a potential target in dormancy: Benzothiazole based inhibitors” (Bioorg Med Chem, 2017).

For data set [1], the system named is Mycobacterium tuberculosis. Briefly: Antibacterial activity against replicative stage Mycobacterium tuberculosis H37Rv after 7 days by MABA. In kind it is functional. The following applies: 168 h. In short, it runs like this:
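MABA run in duplicate. H37Rv from fresh LJ medium grown in 7H9/OADC at 37 °C to McFarland no.1, then diluted 1:25 as inoculum. Compounds tested in serial dilutions. After 7 days, alamar blue/Tween 80 (1:1) added and plates re-incubated overnight.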

In data set [2] the target is T1, L-lysine-epsilon aminotransferase (Mycobacterium tuberculosis, UniProt P9WQ77).
T1 sequence (P9WQ77 whole entry): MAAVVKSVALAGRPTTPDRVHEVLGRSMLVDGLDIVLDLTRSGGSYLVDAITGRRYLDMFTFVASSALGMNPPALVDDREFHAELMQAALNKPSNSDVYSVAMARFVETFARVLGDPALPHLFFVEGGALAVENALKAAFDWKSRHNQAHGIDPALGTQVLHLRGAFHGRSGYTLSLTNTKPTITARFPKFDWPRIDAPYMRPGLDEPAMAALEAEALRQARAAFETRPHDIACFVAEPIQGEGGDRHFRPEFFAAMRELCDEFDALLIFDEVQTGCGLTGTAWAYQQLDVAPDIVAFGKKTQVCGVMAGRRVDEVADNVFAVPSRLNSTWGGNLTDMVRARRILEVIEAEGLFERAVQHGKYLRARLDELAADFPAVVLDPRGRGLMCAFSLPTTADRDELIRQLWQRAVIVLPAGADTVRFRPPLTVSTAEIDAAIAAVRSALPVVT
Briefly: Inhibition of Mycobacterium tuberculosis LAT using L-lysine as substrate by spectroscopic method. In short, it runs like this: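 Purified recombinant MTB LAT incubated 1 h at 37 °C in 200 mM phosphate pH 7.2 with 1.5 mM L-lysine, 1.5 mM α-ketoglutarate and 15 µM pyridoxal 5-phosphate, with compounds at several concentrations. Stopped with 10% TCA in ethanol. Products read as o-aminobenzaldehyde adduct at 465 nm and at 280 nm.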

Data set [3] deals with Mycobacterium tuberculosis. Briefly: Antibacterial activity against Mycobacterium tuberculosis H37Rv nutrient starvation model assessed as log reduction in bacterial colonies at 10 ug/ml measured after 7 days by MPN assay. In kind it is functional. In short, it runs like this:
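H37Rv grown in 7H9/OADC to OD 0.8–1.0, washed twice, then held in PBS in sealed bottles at 37 °C for 6 weeks. Starved aliquots exposed to compound at 10 µg/ml for 7 days. Persisters enumerated by MPN assay.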

A short description of data set [4]: Growth inhibition of mouse RAW264.7 cells at 50 ug/ml after 48 hrs by MTT assay relative to control. In kind it is cell-based. The following applies: read-out: GI. A digest of the protocol: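 RAW 264.7 mouse macrophages exposed to compound at 50 µg/ml for 48 h. Viability read as MTT conversion to formazan.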
A general note: Formazan colour is commonly taken as a measure of viable cells.

Data set [5] deals with Mycobacterium tuberculosis. Briefly: Antibiofilm activity against Mycobacterium tuberculosis assessed as log reduction in bacterial count at 10 ug/ml measured after 7 days by MPN assay. In kind it is functional. In short, it runs like this: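 MTB inoculated 1:100 in Sauton's medium, sealed and grown 5 weeks at 37 °C to form a mature biofilm. Compound added to the medium (n=4) for 7 days. Tween-80 0.1% added, cells washed in PBS/10% glycerol/0.05% Tween-80 and homogenised. Persisters compared with solvent control by MPN assay.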

Data set [6] relates to Mycobacterium tuberculosis. As to the kind of experiment: Antibacterial activity against Mycobacterium tuberculosis H37Rv infected in 3D culture of human PBMC assessed as colony forming units treated for 4 days measured after 3 days. In kind it is functional. In short, it runs like this: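 PBMCs at 5x10^5 cells/well in collagen–fibronectin ECM (pH 7.0), infected with H37Rv at MOI 0.1, grown in RPMI with 20% human serum at 37 °C/CO2. Granulomas treated 4 days, then with or without Rif for 3 more days. Collagenase release, Triton X-100 lysis, 7H10 plating, cfu counted after 4 weeks.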

The test system of data set [7] is Mycobacterium tuberculosis. Briefly: Antibacterial activity against non-replicative stage Mycobacterium tuberculosis H37Rv. In kind it is functional, organism-based.
For data set [8], the system named is Mycobacterium marinum. As to the kind of experiment: Antibacterial activity against Mycobacterium marinum ATCC BAA-535 infected in Zebra fish assessed as log reduction in bacterial counts at 10 mg/kg, po administered for 7 days by MPN assay. The data set is classed as functional. In short, it runs like this:
(§1)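 Adult zebrafish (n=6 per group) infected intraperitoneally with M. marinum ATCC BAA-535 grown at 30 °C in 7H9 broth (about 0.75 million bacteria). From day 7 after infection, drug given orally by micropipette for 7 days. Fish then homogenised, tissue taken up in 7H9 broth, and bacterial counts read by MPN assay.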

The subject of data set [9] is Mycobacterium marinum. Briefly: Antibacterial activity against Mycobacterium marinum ATCC BAA-535 infected in Zebra fish assessed as log reduction in bacterial counts at 5 mg/kg, po administered for 7 days by MPN assay. The data set is classed as functional. A digest of the protocol: as §1

As usually defined, the MIC is the lowest concentration found to suppress growth. In general, IC50 refers to the midpoint of a concentration-inhibition curve. Higher therefore signals weaker potency.

In brackets after ≈: the same amount, converted by molar mass. Activity calls are given as the source filed them. The rule behind the calls is not given here.

In data set [1], `N#C/C(=C\c1ccc([N+](=O)[O-])o1)c1nc2ccccc2s1` showed an MIC greater than 84.2 µM. For the same compound, the midpoint of inhibition in [2], the IC50, lay at 19.6 µM. The “log(activity)” value in data set [3] came to 2.8. In addition, the inhibition at 48 h, 50 ug/ml in [4] was determined as 19.6%.
The compound `N#C/C(=C\c1ccc(-c2ccc(C(=O)O)cc2)o1)c1nc2ccccc2s1` gave an MIC in [1] greater than 67.2 µM. This compound also showed an IC50 in [2] of 14.1 µM. In addition, the inhibition at 48 h, 50 ug/ml in data set [4] turned out to be 15.2%.
On to `N#C/C(=C\c1ccccc1OCC(=O)O)c1nc2ccccc2s1`, for which the MIC in data set [1] turned out to be 2.32 µM (≈ 0.78 µg/mL). Besides, in [2], the IC50 came out at 53.8 µM. For the same compound, in data set [4], the inhibition at 48 h, 50 ug/ml was 52.3%.
In the case of `CO[C@H]1/C=C/O[C@@]2(C)Oc3c(C)c(O)c4c(O)c(c(/C=N/N5CCN(C)CC5)c(O)c4c3C2=O)NC(=O)/C(C)=C\C=C\[C@H](C)[C@H](O)[C@@H](C)[C@@H](O)[C@@H](C)[C@H](OC(C)=O)[C@@H]1C` [RIFAMPIN], 0.5 µM (≈ 0.411 µg/mL) was the least that counted as inhibitory in [1] (MIC). The “log(activity)” value in [5] turned out to be 2; in data set [3] it was 1.3. Moreover, in data set [6], the Activity amounted to 3.3 ×10⁵ CFU. The inhibition at 48 h, 50 ug/ml in data set [4] stood at 23.5%.
In [1], `N#C/C(=C\c1ccc[nH]1)c1nc2ccccc2s1` yielded an MIC greater than 99.6 µM. The same compound gave an IC50 in [2] of 17 µM. For the same compound, in [4], the inhibition at 48 h, 50 ug/ml is 56.4%.
The compound `N#C/C(=C\c1ccco1)c1nc2ccccc2s1` had an MIC in data set [1] of 49.6 µM (≈ 12.5 µg/mL). In addition, half-maximal inhibition in data set [2] (IC50) required 16.2 µM. For the same compound, the inhibition at 48 h, 50 ug/ml in data set [4] amounted to 47.3%.
The corresponding values for `N#C/C(=C\c1ccc2c(c1)OCO2)c1nc2ccccc2s1` are 81.7 µM (≈ 25 µg/mL), 66 µM and 45.7%.
The corresponding values for `N#C/C(=C\c1ccc(O)cc1O)c1nc2ccccc2s1` are 10.6 µM (≈ 3.12 µg/mL), 23.2 µM and 45.7%.
For `N#C/C(=C\c1ccc(OCc2ccccc2)cc1)c1nc2ccccc2s1`, in data set [1], the minimal inhibitory concentration (MIC) stood at 68 µM (≈ 25 µg/mL). In data set [2], this compound had an IC50 of 47.9 µM. In addition, the inhibition at 48 h, 50 ug/ml in [4] came to 22.8%.
The corresponding values for `COc1cc(/C=C(\C#N)c2nc3ccccc3s2)ccc1O` are 20.3 µM (≈ 6.26 µg/mL), 7.83 µM and 34.8%.
`N#C/C(=C\c1ccc(-c2cc(C(=O)O)cc(C(=O)O)c2)o1)c1nc2ccccc2s1`: in [1], the minimum inhibitory concentration (MIC) turned out to be 60.1 µM (≈ 25 µg/mL). In addition, the IC50 in data set [2] is 1.15 µM. The “log(activity)” value in data set [3] is listed as 2.8. The inhibition at 48 h, 50 ug/ml in data set [4] is 14.4%.
On to `N#C/C(=C\c1c[nH]c2ccccc12)c1nc2ccccc2s1`, for which the MIC in data set [1] is greater than 83.1 µM. Also, the IC50 in [2] is 37.9 µM. Moreover, the inhibition at 48 h, 50 ug/ml in data set [4] came out at 45.7%.
In the case of `N#C/C(=C\c1ccc([N+](=O)[O-])s1)c1nc2ccccc2s1`, the MIC in data set [1] is greater than 79.9 µM. In addition, the midpoint of inhibition in data set [2], the IC50, lay at 54.8 µM. For the same compound, in [4], the inhibition at 48 h, 50 ug/ml is 60.3%.
The corresponding values for `N#C/C(=C\c1ccc(F)cc1)c1nc2ccccc2s1` are 89.3 µM (≈ 25 µg/mL), 4.11 µM and 10.6%.
As for `N#C/C(=C\c1cccs1)c1nc2ccccc2s1`, the MIC in [1] is greater than 93.3 µM. This compound also gave an IC50 in data set [2] of 92.6 µM. The inhibition at 48 h, 50 ug/ml in data set [4] stood at 17.3%.
`N#C/C(=C\c1ccc(OCC(=O)O)cc1)c1nc2ccccc2s1`: the lowest concentration to inhibit growth in data set [1] (MIC) was 4.64 µM (≈ 1.56 µg/mL). In data set [7], the outcome was Active. Besides, the IC50 in [2] was determined as 3.08 µM. The “log(activity)” value in data set [3] is given as 2.8. Also, in [4], the inhibition at 48 h, 50 ug/ml came to 12.7%.
On to `COc1c(N2C[C@@H]3CCCN[C@@H]3C2)c(F)cc2c(=O)c(C(=O)O)cn(C3CC3)c12` [MOXIFLOXACIN], for which the “log(activity)” value in data set [8] is 2.7; in data set [5], 1.8; in [3], 2.2.
Regarding `COc1cc(/C=C(\C#N)c2nc3ccccc3s2)cc(OC)c1OC`, the MIC in data set [1] was greater than 71 µM. Moreover, in data set [2], half-maximal inhibition (IC50) required 64.9 µM. Besides, the inhibition at 48 h, 50 ug/ml in data set [4] came out at 12.6%.
Taken in the same sequence, the figures for `COc1ccc(/C=C(\C#N)c2nc3ccccc3s2)cc1OC` were greater than 77.6 µM, 61.4 µM and 32.5%.
`N#C/C(=C\c1ccc(-c2cccc(C(=O)O)c2)s1)c1nc2ccccc2s1`: the MIC in [1] is 64.4 µM (≈ 25 µg/mL). Further, the “log(activity)” value in [5] was 2.1; in data set [3] it was 2.9. For the same compound, in data set [2], the IC50 came to 5.73 µM. The inhibition at 48 h, 50 ug/ml in data set [4] was 18.9%.
The compound `N#C/C(=C\c1ccc(-c2ccc(C(=O)O)cc2)s1)c1nc2ccccc2s1` registered an MIC in data set [1] of 2.01 µM (≈ 0.781 µg/mL). In addition, in data set [7], the result was Active. The same compound displayed an IC50 in [2] of 6.72 µM. In addition, in data set [4], the inhibition at 48 h, 50 ug/ml was found to be 5.64%.
Compound `N#C/C(=C\c1ccc(-c2cccc(C(=O)O)c2)o1)c1nc2ccccc2s1` came in with an MIC in [1] greater than 67.2 µM. In data set [2], the IC50 was determined as 3.74 µM. Further, the inhibition at 48 h, 50 ug/ml in [4] is 3.12%.
The corresponding values for `N#C/C(=C\c1ccc(O)cc1)c1nc2ccccc2s1` are greater than 89.9 µM, 10.4 µM and 2.26%.
On to `NNC(=O)c1ccncc1` [ISONIAZID], for which the entries for the “log(activity)” value in data set [9], in data set [5] and in data set [3] were 2.8, 1.9 and 1.2, respectively. In [1], this compound had an MIC of 0.4 µM (≈ 0.0549 µg/mL). In addition, in [4], the inhibition at 48 h, 50 ug/ml is 93.2%.
